{"data": "Results collected from several papers", "target": "Dual specificity protein kinase CLK4 (CLK4, Homo sapiens, UniProt Q9HAZ1)", "note": "Lines come from different studies, so protocols differ."}
{"Compound": "Cc1sc(C(=O)NC2COC2)cc1-n1cc(NC(=O)Nc2c(F)cccc2Cl)cn1", "effect on": "enzyme activity", "action": "inhibitor", "concentration": "10 µM", "measurement": "remaining activity", "result": "102%"}
{"Compound": "CNC(=O)c1cc(Oc2ccc(NC(=O)Nc3ccc(Cl)c(C(F)(F)F)c3)cc2)ccn1", "effect on": "cell-free assay", "concentration": "0.5 µM", "measurement": "remaining signal", "result": "95.2%"}
{"Compound": "Cc1ccc(C(=O)Nc2ccc(CN3CCN(C)CC3)c(C(F)(F)F)c2)cc1C#Cc1cnc2cccnn12", "effect on": "enzyme activity", "action": "inhibitor", "concentration": "23.5 nM", "measurement": "remaining activity", "result": "54%"}
{"Compound": "CN(c1ccnc(CNc2nc(Nc3ccc4c(c3)CC(=O)N4)ncc2C(F)(F)F)n1)S(C)(=O)=O", "effect on": "binding", "method": "competition with immobilised ligand", "concentration": "1 µM", "measurement": "remaining binding", "result": "1.4%"}
{"Compound": "Oc1cccc(-c2nc(N3CCOCC3)c3oc4ncccc4c3n2)c1", "effect on": "cell-free assay", "concentration": "0.5 µM", "measurement": "remaining signal", "result": "81.5%"}
{"Compound": "CC(=O)Nc1c(C(C)=O)c(=O)n(C)c2nc(-c3ccc(Cl)cc3Cl)c(-c3ccc(Cl)cc3)cc12", "effect on": "cell-free assay", "method": "competition with immobilised ligand", "concentration": "1 µM", "measurement": "remaining binding", "result": "100%"}
{"Compound": "CS(=O)(=O)Nc1cccc(-c2csc(NC(=O)CSc3nc4nccnc4c(=O)n3CCc3ccccc3)n2)c1", "effect on": "enzyme activity", "action": "inhibitor", "concentration": "10 µM", "measurement": "inhibition", "result": "14%"}
{"Compound": "CCCOc1ccc([C@@H]2[C@@H](C(=O)O)[C@H](c3ccc4c(c3)OCO4)CN2CC(=O)Nc2c(CC)cccc2CC)cc1", "effect on": "cell-free assay", "method": "competition with immobilised ligand", "concentration": "1 µM", "measurement": "remaining binding", "result": "89%"}
{"Compound": "COc1cc(-c2cc(-c3ccc(N4CCNCC4)cc3)cnc2C)cc(OC)c1OC", "effect on": "enzyme activity", "action": "inhibitor", "concentration": "0.1 µM", "measurement": "inhibition", "result": "1%"}
{"Compound": "O=C1NC(=O)c2cc(Nc3ccc(F)cc3)c(Nc3ccc(F)cc3)cc21", "effect on": "cell-free assay", "concentration": "0.5 µM", "measurement": "remaining signal", "result": "88.6%"}
{"Compound": "CS(=O)(=O)N1CCCC(NC(=O)[C@H](CCC2CCCCC2)NC(=O)c2ccc(CNc3ncnc4c3nnn4-c3ccccc3)cc2)C1 (stereo partly drawn)", "effect on": "cell-free assay", "method": "competition with immobilised ligand", "concentration": "0.1 µM", "measurement": "remaining binding", "result": "85%"}
{"Compound": "Cc1cc(NC(=O)c2cccc3cc(-c4cccc5[nH]nc(N)c45)ccc23)ccc1F", "effect on": "enzyme activity", "action": "inhibitor", "concentration": "0.1 µM", "measurement": "activity vs control", "result": "90%"}
{"Compound": "Cc1cnc(NC2CCOCC2)nc1-n1cnc(C(=O)NC(CN)c2cc(F)cc(Cl)c2)c1 (stereo not drawn)", "effect on": "enzyme activity", "action": "inhibitor", "method": "radiometric", "concentration": "1 µM", "measurement": "remaining activity", "result": "63%"}
{"Compound": "C[C@@H]1CN(c2cc(-c3nn(C)c4ccc(OC5(C)CC5)cc34)ncn2)C[C@H](C)O1", "effect on": "cell-free assay", "method": "competition with immobilised ligand", "concentration": "1 µM", "measurement": "remaining binding", "result": "100%"}
{"Compound": "Cn1cnc(Br)c1C1=CN(c2ncnc3[nH]cnc23)CCS1", "effect on": "enzyme activity", "action": "inhibitor", "method": "radiometric", "concentration": "2 µM", "measurement": "inhibition", "result": "98.8%"}
{"Compound": "COc1cccc(CNC(=O)c2nc3scc(COCc4ccc(C(=O)O)cc4)c3c(=O)[nH]2)c1", "effect on": "cell-free assay", "method": "competition with immobilised ligand", "concentration": "1 µM", "measurement": "remaining binding", "result": "94.4%"}
{"Compound": "CC(C)(O)[C@H]1CC[C@H](Nc2ccc3ncc(-c4cccc(C(F)(F)F)c4)n3n2)CC1", "effect on": "enzyme activity", "action": "inhibitor", "concentration": "1 µM", "measurement": "remaining activity", "result": "21.3%"}
{"Compound": "CCN1/C(=C/C(C)=O)Sc2ccc(OC)cc21", "effect on": "cell-free assay", "concentration": "0.5 µM", "measurement": "remaining signal", "result": "18.5%"}
{"Compound": "Cn1cncc1C1=CN(c2ncnc3[nH]cnc23)CCS1", "effect on": "enzyme activity", "action": "inhibitor", "method": "radiometric", "concentration": "2 µM", "measurement": "inhibition", "result": "84.7%"}
{"Compound": "CCN(CC)CCNC(=O)c1c(C)[nH]c(/C=C2\\C(=O)Nc3ccc(F)cc32)c1C", "effect on": "cell-free assay", "concentration": "0.5 µM", "measurement": "remaining signal", "result": "26.3%"}
{"Compound": "CC(C)(C)c1nc2c(s1)c1nc(N)ncc1c1ccc(NS(=O)(=O)c3c(F)cccc3F)c(F)c12", "effect on": "enzyme activity", "action": "inhibitor", "method": "radiometric", "concentration": "1 µM", "measurement": "remaining activity", "result": "81%"}
